This is an account of results in ChEMBL document CHEMBL1148921, “Steroidal glycosides from the bulbs of Ornithogalum thyrsoides” (J Nat Prod, 2004).

Broadly, the IC50 is the concentration that gives 50% inhibition. Low readings indicate inhibition by little substance, high ones a need for much substance.

One experiment concerns HSC-2. The experiment in a line: Cytotoxicity against human HSC2 cells after 24 hrs by MTT assay. It counts as functional, cell-based. The following applies: HSC-2, 24 h. In short, it runs like this: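 HSC-2 monolayers kept in DMEM with 10% heat-inactivated FBS at 37 °C, 5% CO2. Trypsinized cells plated, grown 24 h, PBS-washed, exposed 24 h with or without compound. After PBS wash, 0.2 mg/mL MTT in DMEM/10% FBS for 4 h; cells lysed in DMSO and absorbance taken as relative viable cell number. IC50 reported.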

In the next experiment the test system is HL-60. The experiment in a line: Cytotoxicity against human HL60 cells after 72 hrs by MTT assay. It counts as functional, cell-based. The following applies: HL-60, 72 h. In short, it runs like this:
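HL-60 leukemia cells seeded in 96-well plates, held 24 h at 37 °C in 5% CO2/air, then given sample in EtOH-H2O (1:1) to final 0.1-20 µg/mL; solvent alone for controls. Exposure 72 h, then MTT for 4 h at 37 °C; cells and formazan pelleted, formazan dissolved in DMSO, A550 read. Triplicate; IC50 = concentration cutting viable cell number by 50%.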
In general terms: Tetrazolium assays rely on reduction of a dye to a coloured formazan, in cell work by metabolically active cells.

Each structure is given as a SMILES string. ≈ marks a conversion by molar mass, not a printed value.

`COc1cc(C(=O)OC[C@H]2O[C@@H](O[C@@H]3C[C@H](O)C[C@@H]4CC[C@H]5[C@@H]6C[C@H](O[C@@H]7O[C@H](CO)[C@@H](O)[C@H](O)[C@H]7O)[C@H]([C@H](C)[C@@H](O)CCC(C)C)[C@@]6(C)CC[C@@H]5[C@]43C)[C@H](O)[C@@H](O)[C@@H]2O)cc(OC)c1OC`: the IC50 is greater than 100 µg/mL in the experiment on HSC-2 and 5 µg/mL (≈ 5.23 µM) in the experiment on HL-60.

For the compound `CC(C)=CC[C@H](O)[C@@H](C)[C@H]1[C@@H](O[C@@H]2O[C@@H](C)[C@H](O)[C@@H](O)[C@H]2O)C[C@H]2[C@@H]3CC[C@H]4C[C@@H](O)C[C@@H](O[C@@H]5O[C@@H](C)[C@H](O)[C@@H](O)[C@H]5O)[C@]4(C)[C@H]3CC[C@]12C`, the IC50 is greater than 100 µg/mL in the experiment with HSC-2 and greater than 10 µg/mL in the experiment on HL-60.

Turning to `CC(C)=CC[C@H](O)[C@@H](C)[C@H]1[C@@H](O[C@@H]2O[C@@H](C)[C@H](O)[C@@H](O)[C@H]2O)C[C@H]2[C@@H]3CC=C4C[C@@H](O)C[C@@H](O[C@@H]5O[C@@H](C)[C@H](O)[C@@H](O)[C@H]5O)[C@]4(C)[C@H]3CC[C@]12C`, the IC50 is greater than 100 µg/mL with HSC-2 and 5.1 µg/mL (≈ 7.04 µM) in the experiment with HL-60.

With `C[C@@H]1CC[C@@]2(OC1)O[C@H]1C[C@H]3[C@@H]4CC=C5C[C@@H](O)C[C@@H](O[C@@H]6OC[C@H](O)[C@H](O[C@@H]7OC[C@@H](O)[C@H](O)[C@H]7O)[C@H]6O[C@@H]6O[C@@H](C)[C@H](O)[C@@H](O)[C@H]6O)[C@]5(C)[C@H]4CC[C@]3(C)[C@H]1[C@@H]2C`, the IC50 in the experiment on HSC-2 is 21.2 µg/mL (≈ 25.2 µM); with HL-60 it was 1.9 µg/mL (≈ 2.26 µM).

For `C[C@@H]1CC[C@@]2(OC1)O[C@H]1C[C@H]3[C@@H]4CC[C@H]5C[C@@H](O)C[C@@H](O[C@@H]6O[C@H](CO)[C@@H](O)[C@H](O)[C@H]6O)[C@]5(C)[C@H]4CC[C@]3(C)[C@H]1[C@@H]2C`, the IC50 in the experiment with HSC-2 amounted to 34.6 µg/mL (≈ 58.2 µM); in the experiment with HL-60, 1.6 µg/mL (≈ 2.69 µM).

Turning to `C[C@@H]1CC[C@@]2(OC1)O[C@H]1C[C@H]3[C@@H]4CC=C5C[C@@H](O)C[C@@H](O[C@@H]6OC[C@H](O)[C@H](O)[C@H]6O[C@@H]6O[C@@H](C)[C@H](O)[C@@H](O)[C@H]6O)[C@]5(C)[C@H]4CC[C@]3(C)[C@H]1[C@@H]2C`, the results for the IC50 in the experiment on HSC-2 and in the experiment on HL-60 were 19.9 µg/mL (≈ 28.1 µM) and 2.2 µg/mL (≈ 3.1 µM), respectively.

For the compound `COc1cc(C(=O)OC[C@H]2O[C@@H](O[C@@H]3C[C@H](O)C[C@@H]4CC[C@H]5[C@@H]6C[C@H](O[C@@H]7O[C@H](CO)[C@@H](O)[C@H](O)[C@H]7O)[C@H]([C@H](C)[C@@H](O)CC=C(C)C)[C@@]6(C)CC[C@@H]5[C@]43C)[C@H](O)[C@@H](O)[C@@H]2O)cc(OC)c1OC`, the IC50 in the experiment with HSC-2 was greater than 100 µg/mL; with HL-60, greater than 10 µg/mL.

With `CC(C)CC[C@H](O)[C@@H](C)[C@H]1[C@@H](O[C@@H]2O[C@H](CO)[C@@H](O)[C@H](O)[C@H]2O)C[C@H]2[C@@H]3CC[C@H]4C[C@@H](O)C[C@@H](O[C@@H]5O[C@H](CO)[C@@H](O)[C@H](O)[C@H]5O)[C@]4(C)[C@H]3CC[C@]12C`, the IC50 in the experiment with HSC-2 is greater than 100 µg/mL; with HL-60, greater than 10 µg/mL.

For the compound `CC(C)CC[C@H](O)[C@@H](C)[C@H]1[C@@H](O[C@@H]2O[C@@H](C)[C@H](O)[C@@H](O)[C@H]2O)C[C@H]2[C@@H]3CC=C4C[C@@H](O)C[C@@H](O[C@@H]5O[C@@H](C)[C@H](O)[C@@H](O)[C@H]5O)[C@]4(C)[C@H]3CC[C@]12C`, the values for the IC50 in the experiment on HSC-2 and in the experiment on HL-60 were greater than 100 µg/mL and greater than 10 µg/mL, respectively.

In the case of `C[C@@H]1O[C@@H](O[C@H]2[C@H](O[C@@H]3C[C@H](O)CC4=CC[C@H]5[C@@H]6C[C@@H]7O[C@]8(C[C@H](O)[C@@H](C)CO8)[C@@H](C)[C@@H]7[C@@]6(C)CC[C@@H]5[C@]43C)OC[C@H](O)[C@@H]2O[C@@H]2OC[C@@H](O)[C@H](O)[C@H]2O)[C@H](O)[C@H](O)[C@H]1O`, the values for the IC50 in the experiment with HSC-2 and with HL-60 were greater than 100 µg/mL and greater than 10 µg/mL, respectively.

On to `CC(=O)OC[C@H]1O[C@@H](O[C@H]2C[C@H]3[C@@H]4CC[C@H]5C[C@@H](O)C[C@@H](O[C@@H]6O[C@@H](C)[C@H](O)[C@@H](O)[C@H]6O)[C@]5(C)[C@H]4CC[C@]3(C)[C@H]2[C@H](C)[C@@H](O)CCC(C)C)[C@H](O)[C@@H](O)[C@@H]1O`, for which the results for the IC50 in the experiment with HSC-2 and with HL-60 were greater than 100 µg/mL and 5.3 µg/mL (≈ 6.73 µM), respectively.

On to `CC(C)CC[C@H](O)[C@@H](C)[C@H]1[C@@H](O[C@@H]2O[C@H](CO)[C@@H](O)[C@H](O)[C@H]2O)C[C@H]2[C@@H]3CC[C@H]4C[C@@H](O)C[C@@H](O[C@@H]5O[C@@H](C)[C@H](O)[C@@H](O)[C@H]5O)[C@]4(C)[C@H]3CC[C@]12C`, for which the IC50 in the experiment with HSC-2 was greater than 100 µg/mL; in the experiment on HL-60, greater than 10 µg/mL.

In the case of `CC(=O)OC[C@H]1O[C@@H](O[C@H]2C[C@H]3[C@@H]4CC[C@H]5C[C@@H](O)C[C@@H](O[C@@H]6O[C@@H](C)[C@H](O)[C@@H](O)[C@H]6O)[C@]5(C)[C@H]4CC[C@]3(C)[C@H]2[C@H](C)[C@@H](O)CCC(C)C)[C@H](O)[C@@H](O)[C@@H]1O[C@@H]1OC[C@](O)(CO)[C@H]1O`, the IC50 was greater than 100 µg/mL in the experiment with HSC-2 and greater than 10 µg/mL with HL-60.

Turning to `C[C@@H]1O[C@@H](O[C@H]2[C@H](O[C@@H]3C[C@H](O)CC4=CC[C@H]5[C@@H]6C[C@@H]7O[C@]8(C[C@H](O)[C@@H](C)CO8)[C@@H](C)[C@@H]7[C@@]6(C)CC[C@@H]5[C@]43C)OC[C@H](O)[C@@H]2O)[C@H](O)[C@H](O)[C@H]1O`, the IC50 in the experiment on HSC-2 is greater than 100 µg/mL; with HL-60 it was 5.2 µg/mL (≈ 7.17 µM).

For the compound `COc1cc([C@@H]2c3cc4c(cc3[C@@H](O[C@@H]3O[C@@H]5CO[C@@H](C)O[C@H]5[C@H](O)[C@H]3O)[C@H]3COC(=O)[C@H]23)OCO4)cc(OC)c1O` [ETOPOSIDE], the figures for the IC50 with HSC-2 and in the experiment on HL-60 were 24.4 µg/mL (≈ 41.5 µM) and 0.23 µg/mL (≈ 0.391 µM), respectively.
